Data from PubChem BioAssay.
Activity calls are given as the source filed them.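 Rule for the calls, unless noted: active = NADPH fluorescence slope more negative than the mean of all samples by about 3 SD, 99.7% confidence; inactive = the rest.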

Experiments:
[1] = inhibitors of TNFa-induced NFkB p65 translocation, primary screen, imaging, HUVEC, MLSMR starter and 10KST1 sets (AID 438;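 active = inhibition above 20% together with a positive visual image hit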;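 note: compound added about 3h40 before a 20 min TNFalpha stimulation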;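 for inhibition: signal is the nuclear over cytoplasmic p65 intensity ratio per well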); conditions: HUVEC TNFa-induced p65 nuclear translocation; cell count: measured here: nuclei count (cytotoxicity indicator), at 2.08 µM; inhibition: at 2 µM, stronger effect = higher value, 0% TNFa-plus-vehicle, 100% no-TNFa wells
[2] = endothelial E-selectin expression blockers – imaging, HUVEC, immunofluorescence, MLSMR starter and 10KST1 sets, primary screen (AID 487;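 active = visually confirmed hit in the image check and inhibition above 20%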;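 for inhibition: signal is fraction of cell area covered by stained E-selectin grains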;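 for nuclei count: 100% = median nuclei count of all wells on the same plate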); conditions: HUVEC TNFalpha-induced E-selectin immunofluorescence imaging, at 2 µM; inhibition: stronger effect = higher value; nuclei count: measured here: cell number, toxicity
[3] = Primary imaging screen for DUSP6 inhibitors that restore phospho-Erk in transfected HeLa cells, chemical complementation (AID 609;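 active = compounds giving at least 50% inhibition in the cell-based MKP-3 phosphatase rescue imaging test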;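 for inhibition: phospho-Erk level distribution per well compared with pooled transfected vehicle control wells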); conditions: HeLa MKP-3 transfected, phospho-Erk imaging KS statistic, at 10 µM, cells stimulated with TPA for 15 min
[4] = molecular target: Dual specificity protein phosphatase 6 (Homo sapiens) (UniProt Q16828); test: as above; conditions: HeLa MKP-3 transfected, phospho-Erk imaging KS statistic; at 10 µM; stronger effect = higher value; cells stimulated with TPA for 15 min
Sequence of Dual specificity protein phosphatase 6 (Homo sapiens) (Q16828 whole entry, looked up): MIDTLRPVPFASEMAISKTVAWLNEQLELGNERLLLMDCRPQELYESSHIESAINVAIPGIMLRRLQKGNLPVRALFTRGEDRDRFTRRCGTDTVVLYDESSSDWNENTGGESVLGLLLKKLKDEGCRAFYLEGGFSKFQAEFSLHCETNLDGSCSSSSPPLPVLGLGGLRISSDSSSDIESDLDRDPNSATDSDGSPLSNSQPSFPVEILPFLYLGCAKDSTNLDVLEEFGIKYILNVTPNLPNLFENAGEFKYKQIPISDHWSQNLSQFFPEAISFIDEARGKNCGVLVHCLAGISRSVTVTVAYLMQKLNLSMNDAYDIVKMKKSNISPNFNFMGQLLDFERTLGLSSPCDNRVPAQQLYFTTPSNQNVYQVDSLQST

[5] = molecular target: Voltage-gated potassium channel subunit beta-2 (Rattus norvegicus) (UniProt P62483); test: inhibitors of rat Kvbeta2 reductase activity – biochemical, NADPH fluorescence, primary screen (AID 622;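 active = fluorescence slope higher than the sample average by over 3 SD, cut at about -0.22 in these data, passing the limit was not always enough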;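 note: slope of raw intensity against log time taken from 70 to 1610 s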); conditions: recombinant KvBeta, 4-cyanobenzaldehyde reduction, at 10 µM, stronger effect = higher value
Sequence of Voltage-gated potassium channel subunit beta-2 (Rattus norvegicus) (P62483 whole entry, looked up): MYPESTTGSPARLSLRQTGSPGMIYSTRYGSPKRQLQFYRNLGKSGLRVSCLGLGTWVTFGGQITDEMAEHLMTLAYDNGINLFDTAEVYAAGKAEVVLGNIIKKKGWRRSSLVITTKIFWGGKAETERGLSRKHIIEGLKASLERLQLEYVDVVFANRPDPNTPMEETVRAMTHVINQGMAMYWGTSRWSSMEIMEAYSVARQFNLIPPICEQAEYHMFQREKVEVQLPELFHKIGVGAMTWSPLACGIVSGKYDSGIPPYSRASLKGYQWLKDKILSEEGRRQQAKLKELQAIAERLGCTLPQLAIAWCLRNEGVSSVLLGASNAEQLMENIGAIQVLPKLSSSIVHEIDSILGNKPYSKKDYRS

[6] = molecular target: Voltage-gated potassium channel subunit beta-2 (Rattus norvegicus) (UniProt P62483); test: enhancers of rat Kvbeta2 NADPH turnover – biochemical, NADPH fluorescence, primary screen (AID 623); conditions: Recombinant KvBeta, NADPH fluorescence decrease slope, 10 min; at 10 µM; stronger effect = lower value;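 note: fluorescence intensity change per second fitted from 20 to 320 s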
[7] = molecular target: Alpha-2C adrenergic receptor (Homo sapiens) (UniProt P18825); test: compounds altering alpha2C-coupled GIRK flux – cell-based, HEK293 alpha2C/GIRK1/2, thallium flux, primary screen (AID 624;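 active = fluorescence slope after compound addition differing from the mean of all screened samples at 99.7% confidence, in either direction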;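 note: slope of fluorescence ratio to pre-addition baseline per second over 15 to 24 s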); conditions: thallium flux BTC fluorescence, at 10 µM, actives lie on both sides
Sequence of Alpha-2C adrenergic receptor (Homo sapiens) (P18825 whole entry, looked up): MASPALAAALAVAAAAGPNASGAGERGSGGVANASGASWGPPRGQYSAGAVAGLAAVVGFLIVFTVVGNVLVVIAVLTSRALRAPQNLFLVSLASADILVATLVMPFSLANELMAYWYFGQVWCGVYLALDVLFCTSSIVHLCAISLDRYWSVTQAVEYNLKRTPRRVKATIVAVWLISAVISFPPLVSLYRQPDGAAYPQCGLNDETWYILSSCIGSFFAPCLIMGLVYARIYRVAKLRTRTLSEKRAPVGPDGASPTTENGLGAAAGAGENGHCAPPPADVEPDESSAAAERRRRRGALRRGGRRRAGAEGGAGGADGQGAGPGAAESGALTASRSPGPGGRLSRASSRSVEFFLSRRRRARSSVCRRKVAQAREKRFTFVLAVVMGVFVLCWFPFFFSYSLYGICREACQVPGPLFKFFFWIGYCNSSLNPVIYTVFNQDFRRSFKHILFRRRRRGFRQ

[8] = inhibitors of larval lipid processing in zebrafish, primary screen, whole organism, PED6 fluorescence, gall bladder and intestine (AID 686;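 active = a full or partial loss of lipid-probe fluorescence in the fish gall bladder, intestine or both, judged by eye; inactive = no fluorescence loss, or compound toxic to the fish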;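 note: larvae 5 to 7 days old with five fish per well; signal comes from phospholipase A2 cleavage of quenched PED6 carried via bile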); conditions: Zebrafish larvae PED6 lipid processing, fluorescence scoring; screened at 20 µM (by protocol)
Summary of the method: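 Incubation: overnight exposure of larvae to compound plus PED6 / Test system: live zebrafish larvae aged 5-7 days, whole organism / Amount: 5 larvae per well / Read-out basis: visual per-well fluorescence inhibition score / Signal: visual fluorescence microscopy scoring of gall bladder, gut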

[9] = loss of swimming-algae plug formation – whole organism, Chlamydomonas reinhardtii, WT vs cilia-less mutant, absorbance, 96-well, primary screen (AID 463189;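 active = inhibition at or above 50% relative to wild type and mutant plate controls; inactive = inhibition below 50%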;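 note: 0% = wild type cc124 cells in DMSO and 100% = ciliumless bld1 mutant cells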); conditions: Chlamydomonas reinhardtii gravitaxis, OD600 absorbance, 2 days; at 10 µM; stronger effect = higher value
[10] = measured here: cell density z-score
[11] = measured here: nuclear c-Myc green intensity z-score
[12] = measured here: nuclear pErk red intensity z-score, stronger effect = higher value

SMILES | cell count [1] | inhibition [1] | inhibition [2] | nuclei count [2] [%] | z-score [3, 10] | z-score [3, 11] | z-score [3, 12] | inhibition [4] | fluorescence slope [5] | NADPH fluorescence slope [6] | slope [7] | outcome [8] | inhibition [9]
CCC1(C)Cc2c(sc3c2c(=O)n(C)c2nnc(SCC(=O)c4ccc(Cl)cc4)n32)CO1 (centres undefined) | 559 | -2.6% (inactive) | -61.6% (inactive) | 121 | -1.48 | 3.25 | -1.65 | 9.82% (inactive) | -0.37 (inactive) | 2e-05 (inactive) | 0.00685 (inactive) | inactive | -10.8% (inactive)
CCCCn1c(-c2ccc(Cl)cc2)nc2c(=O)n(C)c(=O)[nH]c21 | 453 | -18.9% (inactive) | -400% (inactive) | 197 | 0.0253 | -0.817 | 1.4 | 11% (inactive) | -0.398 (inactive) | -5.4e-06 (inactive) | 0.00511 (inactive) | inactive | -2.64% (inactive)
O=C(O)C1CSCN1S(=O)(=O)c1cccc2nsnc12 (centres undefined) | 539 | -8.4% (inactive) | -34% (inactive) | 120 | -0.369 | 1.2 | -0.893 | -11.5% (inactive) | -0.496 (inactive) | -5.5e-05 (inactive) | 0.00516 (inactive) | inactive | -1.08% (inactive)
CSc1nc2sc3c(c2c2nnnn12)CC(C)(C)OC3 | 661 | -6.7% (inactive) | -16.2% (inactive) | 187 | -1.26 | 1.03 | 0.586 | -5.89% (inactive) | -0.496 (inactive) | -6.6e-05 (inactive) | 0.00446 (inactive) | inactive | 16.5% (inactive)
O=c1[nH]c(CN2CCCCC2)nc2c1C1(CCCCC1)Cc1ccccc1-2 | 374 | -4.7% (inactive) | -4.9% (inactive) | 104 | 0.315 | 0.221 | -1.87 | -4.7% (inactive) | -0.395 (inactive) | 2.4e-05 (inactive) | 0.0066 (inactive) | inactive | -10.4% (inactive)
Cc1ccc(S(=O)(=O)N2CCC(N3CCCCCC3)CC2)cc1 | 449 | -31.4% (inactive) | -231% (inactive) | 163 | 0.833 | -1.65 | 0.596 | 1.04% (inactive) | -0.29 (inactive) | -8.7e-06 (inactive) | 0.0051 (inactive) | inactive | 116% (active)
COc1cccc(-c2nnc3sc(-c4ccco4)nn23)c1 | 467 | -4% (inactive) | 3.6% (inactive) | 105 | 1.05 | -0.932 | -0.641 | 8.31% (inactive) | -0.463 (inactive) | 1.3e-05 (inactive) | 0.00496 (inactive) | active; weak signal in gallbladder and intestine | 38.1% (inactive)
c1ccc(OCc2nn3c(C4CCCCC4)nnc3s2)cc1 | 633 | -8.1% (inactive) | -110% (inactive) | 167 | -0.542 | -0.363 | 1.81 | -6.06% (inactive) | -0.434 (inactive) | -0.000186 (inactive) | 0.00482 (inactive) | inactive | -1.22% (inactive)
Cn1ncc(N=Cc2ccccc2O)c1C(=O)Nc1ccccc1 | 635 | -3.8% (inactive) | -20.9% (inactive) | 140 | -0.0255 | 0.841 | 1.17 | 4.25% (inactive) | -0.5 (inactive) | -0.000122 (inactive) | 0.00441 (inactive) | inactive | 0.038% (inactive)
O=C(Nc1nc(=O)c2ccccc2s1)c1ccccc1 | 647 | 5.5% (inactive) | -58.7% (inactive) | 158 | 0.159 | -0.389 | 0.0783 | 9.61% (inactive) | -0.505 (inactive) | -4.5e-05 (inactive) | 0.00905 (active) | inactive | 13.1% (inactive)
CCOC(=O)C1=C(CSc2nc(-c3ccncc3)ccc2C#N)OC(N)=C(C#N)C1c1cccnc1 (centres undefined) | 701 | -10.4% (inactive) | 45.7% (inactive) | 173 | -0.622 | 0.296 | 2 | -8.95% (inactive) | -0.283 (inactive) | -5.8e-05 (inactive) | 0.00429 (inactive) | inactive | -5.64% (inactive)
Fc1ccccc1-c1nc(N2CCCCC2)c2ccccc2n1 | 364 | -8.4% (inactive) | -149% (inactive) | 173 | 1.66 | 0.183 | -1.27 | 6.04% (inactive) | -0.447 (inactive) | -5.7e-06 (inactive) | 0.00522 (inactive) | inactive | 140% (active)
Cc1cc(Cl)ccc1OCC(=O)OC(C)C(=O)N(C)C (centres undefined) | 356 | -24% (inactive) | -194% (inactive) | 168 | 1.09 | 0.169 | -0.845 | 5.26% (inactive) | -0.439 (inactive) | -0.000171 (inactive) | 0.00631 (inactive) | inactive | 7.97% (inactive)
